Laboratory results as given in ChEMBL document CHEMBL4823286, “Synthesis and evaluation of novel 2,4-diaminopyrimidines bearing a sulfoxide moiety as anaplastic lymphoma kinase (ALK) inhibition agents” (Bioorg Med Chem Lett, 2021).
pIC50: −log10 of the molar value.

Legend:
NCI-H2228 = test: Antiproliferative activity against human NCI-H2228 cells assessed as inhibition of cell proliferation measured by CCK8 assay; assay type: functional, cell-based
Outline: (§1)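 Cell proliferation inhibition; IC50 given as mean ± SD of three independent experiments.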

BaF3 = test: Antiproliferative activity against mouse BaF3 cells overexpressing ALK assessed as inhibition of cell proliferation measured by CCK8 assay; assay type: functional, cell-based; outline: as §1

pIC50 (NCI-H2228): 7.16 | pIC50 (BaF3): 7.58
Structure (SMILES): CC[S+]([O-])c1ccccc1Nc1nc(Nc2ccc(N(C)CCN(C)C)cc2OC)ncc1Cl (configuration not stated)
